According to paper PMC12394899 (RSC Medicinal Chemistry, 2025):

Legend:
[1] = target: T1, rat α2,3-O-sialyltransferase ST3GAL1 (Rattus norvegicus, UniProt Q6H8N0); settings: cited from earlier work
T1 sequence (Q6H8N0 1-340): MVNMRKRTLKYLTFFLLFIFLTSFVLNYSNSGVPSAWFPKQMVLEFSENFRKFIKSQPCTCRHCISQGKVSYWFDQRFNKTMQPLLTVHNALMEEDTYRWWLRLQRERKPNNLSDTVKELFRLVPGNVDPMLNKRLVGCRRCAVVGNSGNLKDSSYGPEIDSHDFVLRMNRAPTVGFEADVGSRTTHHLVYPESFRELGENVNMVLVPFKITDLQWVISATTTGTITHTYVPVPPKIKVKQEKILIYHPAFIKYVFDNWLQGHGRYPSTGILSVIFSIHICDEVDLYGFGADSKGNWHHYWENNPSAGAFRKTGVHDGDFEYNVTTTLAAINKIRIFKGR

MDA-MB-231 cells = test: MTT assay, MDA-MB-231; assay type: cell-based; settings: Homo sapiens, MDA-MB-231, 48 h, read-out: MTT IC50
How it was run: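 TNBC cells maintained in DMEM with 10% FBS at 37 °C, 5% CO2. About 10 000 cells/well seeded and exposed to test compound at 0.5–80 μM for 48 h, with 0.1% DMSO medium as control. MTT (1 mg mL−1) added for 4 h at 37 °C. Formazan dissolved in DMSO for 30 min at room temperature. Absorbance read at 540 nm.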

IC50 (MDA-MB-231 cells) [µM]	Structure (SMILES)	ST3GAL1 % Inhibition at 500 μM [1] [%]
–	C[C@H](CCC(=O)O)[C@H]1CC[C@H]2[C@@H]3CC[C@@H]4C[C@H](O)CC[C@]4(C)[C@H]3CC[C@]12C [LCA, Lithocholic acid]	53
40 to 80	c1ccc2c(Cc3c[nH]c4ccccc34)c[nH]c2c1 [3,3′-DIM, 3,3′-diindolylmethane]	–
